Experimental findings from ChEMBL document CHEMBL4371071, “Muscarinic agonist, (±)-quinuclidin-3-yl-(4-fluorophenethyl)(phenyl)carbamate: High affinity, but low subtype selectivity for human M1 - M5 muscarinic acetylcholine receptors” (Bioorg Med Chem Lett, 2019) are described below.

The source made the active and inactive calls. The rule behind the calls is not given here.

Usually Ki stands for a dissociation constant, usually derived from enzyme kinetics or from competition with a known ligand. The low end stands for a stronger hold on the target, the high end for a looser hold on the target.

The species named for assay [1] is Homo sapiens. The experiment in a line: Selectivity ratio of Ki for displacement of [3H]NMS from human M1 AChR expressed in CHO cell membranes to Ki for displacement of [3H]NMS from human M5 AChR expressed in CHO cell membranes. For orientation: In a radioligand displacement assay an active substance lowers the binding of a labelled ligand.
The target in assay [2] is Muscarinic acetylcholine receptor M3 (Homo sapiens, UniProt P20309). The following applies: CHO, at 100 µM.
In assay [3] the target is T1, Muscarinic acetylcholine receptor (Rattus norvegicus) (UniProt P08482+P08483+P08485+P08911+P10980). The experiment in a line: Agonist activity at muscarinic acetylcholine receptor in superfused rat striatal slices assessed as augmentation of oxotremorine-induced [3H]DA release at 1 to 10 uM preincubated for 35 mins in presence of [3H]DA followed by oxotremorine addition and measured after 25 mins in presence of scopolamine by liquid scintillation spectroscopic method. Format: […]. A digest of the protocol:
(§1)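 Rat striatal slices (500 µm) in Krebs' buffer pH 7.4 at 34 °C for 60 min, with 0.1 µM [3H]DA over the final 30 min. Superfused at 0.6 mL/min with 10 µM nomifensine and 10 µM pargyline; 5-min fractions. Basal outflow taken over 15 min, then test agent 35 min, then 100 µM oxotremorine 25 min. Overflow = summed radioactivity minus basal, by scintillation; n = 4–10.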

Assay [4] has as its target T2, Muscarinic acetylcholine receptor M4 (Homo sapiens) (UniProt P08173).
T2 sequence (whole entry): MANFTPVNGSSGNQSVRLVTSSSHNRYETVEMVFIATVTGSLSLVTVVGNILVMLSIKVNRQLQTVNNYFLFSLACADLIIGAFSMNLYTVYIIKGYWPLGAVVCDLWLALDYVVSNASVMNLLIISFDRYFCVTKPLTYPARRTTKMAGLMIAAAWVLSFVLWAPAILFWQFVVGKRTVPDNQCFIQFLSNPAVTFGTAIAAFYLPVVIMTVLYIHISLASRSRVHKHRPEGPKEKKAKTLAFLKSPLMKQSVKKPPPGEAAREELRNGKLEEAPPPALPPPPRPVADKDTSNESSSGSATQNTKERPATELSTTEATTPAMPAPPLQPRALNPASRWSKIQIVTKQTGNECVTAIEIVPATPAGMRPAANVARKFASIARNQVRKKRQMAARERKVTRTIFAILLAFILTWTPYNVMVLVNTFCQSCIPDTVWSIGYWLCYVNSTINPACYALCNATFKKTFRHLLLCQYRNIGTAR
As to the kind of experiment: Displacement of [3H]NMS from human M4 AChR expressed in CHO cell membranes at 100 uM after 1 to 2 hrs by liquid scintillation spectrometry method relative to control. In outline:
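CHO membranes expressing the human subtype (20 µg protein/well) with 0.3 nM [3H]NMS and analog (1 nM–100 µM) in 50 mM Tris-HCl pH 7.4, 2 h at 25 °C. […] Filtered on GF/B, washed, counted by scintillation. IC50 taken from curves to give Ki; three independent experiments in duplicate.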

Assay [5] concerns the target T3, Muscarinic acetylcholine receptor M2 (Homo sapiens) (UniProt P08172).
T3 sequence (whole entry): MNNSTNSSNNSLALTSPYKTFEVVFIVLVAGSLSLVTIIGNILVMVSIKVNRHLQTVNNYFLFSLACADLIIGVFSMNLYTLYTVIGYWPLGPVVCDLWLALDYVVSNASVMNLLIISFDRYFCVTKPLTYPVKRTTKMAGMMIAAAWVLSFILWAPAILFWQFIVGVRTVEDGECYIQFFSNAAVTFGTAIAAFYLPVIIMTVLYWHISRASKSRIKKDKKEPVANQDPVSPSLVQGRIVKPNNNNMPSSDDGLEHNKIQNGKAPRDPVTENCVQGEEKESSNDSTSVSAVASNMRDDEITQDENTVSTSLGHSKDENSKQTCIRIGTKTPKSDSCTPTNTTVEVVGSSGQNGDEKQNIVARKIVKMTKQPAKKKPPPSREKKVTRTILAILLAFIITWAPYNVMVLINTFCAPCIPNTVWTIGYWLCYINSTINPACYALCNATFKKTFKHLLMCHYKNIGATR
As to the kind of experiment: Displacement of [3H]NMS from human M2 AChR expressed in CHO cell membranes at 100 uM after 1 to 2 hrs by liquid scintillation spectrometry method relative to control. A digest of the protocol: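 CHO membranes expressing the human subtype (20 µg protein/well) with 0.3 nM [3H]NMS and analog (1 nM–100 µM) in 50 mM Tris-HCl pH 7.4, 2 h at 25 °C. Filtered on GF/B, washed, counted by scintillation. IC50 taken from curves to give Ki; three independent experiments in duplicate.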

Assay [6] has as its target T1, Muscarinic acetylcholine receptor (Rattus norvegicus). As to the kind of experiment: Agonist activity at muscarinic acetylcholine receptor in superfused rat striatal slices assessed as augmentation of oxotremorine-induced [3H]DA release at 0.1 to 10 uM preincubated for 35 mins in presence of [3H]DA followed by oxotremorine addition and measured after 25 mins by liquid scintillation spectroscopic method. In outline:
as §1

For assay [7], the target named is T4, Muscarinic acetylcholine receptor M1 (Homo sapiens, UniProt P11229).
T4 sequence (P11229 whole entry): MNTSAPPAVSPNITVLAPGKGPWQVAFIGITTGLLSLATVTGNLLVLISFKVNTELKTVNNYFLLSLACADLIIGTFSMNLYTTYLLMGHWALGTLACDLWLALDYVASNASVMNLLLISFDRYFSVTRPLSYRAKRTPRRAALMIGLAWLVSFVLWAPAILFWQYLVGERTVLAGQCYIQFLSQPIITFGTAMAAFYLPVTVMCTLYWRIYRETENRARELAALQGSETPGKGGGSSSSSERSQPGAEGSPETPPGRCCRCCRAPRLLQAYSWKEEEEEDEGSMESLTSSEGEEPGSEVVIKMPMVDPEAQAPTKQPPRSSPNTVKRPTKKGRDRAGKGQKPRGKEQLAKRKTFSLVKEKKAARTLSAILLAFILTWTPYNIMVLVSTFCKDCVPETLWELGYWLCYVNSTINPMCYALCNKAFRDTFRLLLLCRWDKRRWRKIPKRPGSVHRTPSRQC
As to the kind of experiment: Displacement of [3H]NMS from human M1 AChR expressed in CHO cell membranes after 1 to 2 hrs by liquid scintillation spectrometry method. Format: cell-based.

Sequence of Muscarinic acetylcholine receptor M3 (P20309 whole entry, looked up, the tested form may be a part): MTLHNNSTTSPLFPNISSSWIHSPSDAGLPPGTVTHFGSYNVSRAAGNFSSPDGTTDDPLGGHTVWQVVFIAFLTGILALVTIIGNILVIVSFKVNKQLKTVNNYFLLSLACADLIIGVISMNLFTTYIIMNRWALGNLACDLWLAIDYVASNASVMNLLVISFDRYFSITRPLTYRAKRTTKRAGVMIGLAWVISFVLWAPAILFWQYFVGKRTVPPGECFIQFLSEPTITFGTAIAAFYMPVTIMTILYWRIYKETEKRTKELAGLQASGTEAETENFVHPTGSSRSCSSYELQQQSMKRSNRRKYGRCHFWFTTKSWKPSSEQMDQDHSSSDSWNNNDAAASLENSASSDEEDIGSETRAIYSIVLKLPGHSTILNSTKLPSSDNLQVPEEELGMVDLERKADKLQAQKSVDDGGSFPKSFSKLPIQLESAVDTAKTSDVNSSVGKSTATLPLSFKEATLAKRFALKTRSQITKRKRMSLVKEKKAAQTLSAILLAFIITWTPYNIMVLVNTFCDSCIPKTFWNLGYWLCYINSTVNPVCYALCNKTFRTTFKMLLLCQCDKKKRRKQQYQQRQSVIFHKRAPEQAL

With `O=C(OC1CN2CCC1CC2)N(CCc1ccc(F)cc1)c1ccccc1` (racemic), the Ratio Ki in assay [1] worked out at 1.1. Moreover, the Imax in assay [2] turned out to be 100%; in assay [4], 99.8%; in assay [5], 100%. Besides, in assay [3], the outcome was inactive. Besides, in assay [6], the outcome was Active. In assay [7], this molecule displayed a Ki of 2 nM.
